According to ChEMBL document CHEMBL2010692, “Inhibitory effect of novel S,N-bisphosphonates on some carcinoma cell lines, osteoarthritis, and chronic inflammation” (Eur J Med Chem, 2012):

What was measured:
Mus musculus [1] = assay: Toxicity in albino mouse assessed as toxic symptoms at 500 to 1000 mg/kg, ip after 24 hrs; settings: in vivo
Mus musculus [2] = assay: Antiinflammatory activity in methylated bovine serum albumin sensitized delayed-type hypersensitivity granuloma mouse model assessed as reduction of granuloma dry weight at 60 mg/kg, sc qd for 9 days; type: functional; settings: 216 h, route subcutaneous
Outline: (§1)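 Groups of 10 female mice (25 g) were sensitized sc over the inguinal lymph node with mBSA emulsion in saline, Freund's incomplete adjuvant and dextran. Three weeks later, two 6-mm hydroxyapatite discs soaked in mBSA (30 mg/mL saline) were implanted sc in the dorsum. Compounds at pH 7.4 were given sc into the scruff at 0.1 mL/10 g, daily from implantation to day 9. Granuloma wet and dry weights were recorded as % inhibition.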

Rattus norvegicus [3] = assay: Antiarthritic activity in complete Freund's adjuvant-induced rat arthritis model assessed as reduction of paw volume in non-injected paw at 50 mg/kg, sc qd for 28 days; type: functional; settings: 672 h, route subcutaneous
Outline: (§2)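 Rat adjuvant-induced polyarthritis. Compounds were dissolved or suspended in sterile saline, sonicated as needed, brought to pH 7.0 with NaOH, and kept as frozen aliquots, fresh each dosing day. Dosing was sc once daily for 28 days, by body weight. The arthritic control group got vehicle sc. Injected and noninjected hindpaw volumes were measured on day 28 by mercury displacement plethysmography and expressed as % inhibition.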

Rattus norvegicus [4] = assay: Antiarthritic activity in complete Freund's adjuvant-induced rat arthritis model assessed as reduction of paw volume in injected paw at 10 mg/kg, sc qd for 28 days; type: functional; settings: 672 h, route subcutaneous
Outline: as §2

Mus musculus [5] = assay: Antiinflammatory activity in methylated bovine serum albumin sensitized delayed-type hypersensitivity granuloma mouse model assessed as reduction of granuloma wet weight at 60 mg/kg, sc qd for 9 days; type: functional; settings: 216 h, route subcutaneous
Outline: as §1

Mus musculus [6] = assay: Antiinflammatory activity in methylated bovine serum albumin sensitized delayed-type hypersensitivity granuloma mouse model assessed as reduction of granuloma wet weight at 25 mg/kg, sc qd for 9 days; type: functional; settings: 216 h, route subcutaneous
Outline: as §1

Mus musculus [7] = assay: Antiinflammatory activity in methylated bovine serum albumin sensitized delayed-type hypersensitivity granuloma mouse model assessed as reduction of granuloma dry weight at 100 mg/kg, sc qd for 9 days; type: functional; settings: 216 h, route subcutaneous
Outline: as §1

Rattus norvegicus [8] = assay: Antiarthritic activity in complete Freund's adjuvant-induced rat arthritis model assessed as reduction of paw volume in non-injected paw at 10 mg/kg, sc qd for 28 days; type: functional; settings: 672 h, route subcutaneous
Outline: as §2

Rattus norvegicus [9] = assay: Antiarthritic activity in complete Freund's adjuvant-induced rat arthritis model assessed as reduction of paw volume in non-injected paw at 20 mg/kg, sc qd for 28 days; type: functional; settings: 672 h, route subcutaneous
Outline: as §2

Rattus norvegicus [10] = assay: Antiarthritic activity in complete Freund's adjuvant-induced rat arthritis model assessed as reduction of paw volume in injected paw at 50 mg/kg, sc qd for 28 days; type: functional; settings: 672 h, route subcutaneous
Outline: as §2

Mus musculus [11] = assay: Antiinflammatory activity in methylated bovine serum albumin sensitized delayed-type hypersensitivity granuloma mouse model assessed as reduction of granuloma wet weight at 100 mg/kg, sc qd for 9 days; type: functional; settings: 216 h, route subcutaneous
Outline: as §1

Mus musculus [12] = assay: Toxicity in albino mouse assessed as mortality at 500 to 1000 mg/kg, […] after 24 hrs; type: organism-based; parameters: dose 500-1000 mg/kg; settings: in vivo
Outline: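 Albino mice (20-25 g) were split into 6 groups of 8. Compounds were given at 500, 750 and 1000 mg/kg; controls received buffer only. Toxic symptoms, mortality and postmortem findings were recorded 24 h after administration. LD50 was calculated by the Dm − Σ(z×d)/n formula.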

Mus musculus [13] = assay: Antiinflammatory activity in methylated bovine serum albumin sensitized delayed-type hypersensitivity granuloma mouse model assessed as reduction of granuloma dry weight at 25 mg/kg, sc qd for 9 days; type: functional; settings: 216 h, route subcutaneous
Outline: as §1

Rattus norvegicus [14] = assay: Antiarthritic activity in complete Freund's adjuvant-induced rat arthritis model assessed as reduction of paw volume in non-injected paw at 30 mg/kg, sc qd for 28 days; type: functional; settings: 672 h, route subcutaneous
Outline: as §2

Rattus norvegicus [15] = assay: Antiarthritic activity in complete Freund's adjuvant-induced rat arthritis model assessed as reduction of paw volume in injected paw at 30 mg/kg, sc qd for 28 days; type: functional; settings: 672 h, route subcutaneous
Outline: as §2

Rattus norvegicus [16] = assay: Antiarthritic activity in complete Freund's adjuvant-induced rat arthritis model assessed as reduction of paw volume in injected paw at 20 mg/kg, sc qd for 28 days; type: functional; settings: 672 h, route subcutaneous
Outline: as §2

Rattus norvegicus [17] = assay: Antiarthritic activity in complete Freund's adjuvant-induced rat arthritis model assessed as reduction of paw volume in injected paw at 100 mg/kg, sc qd for 28 days; type: functional; settings: 672 h, route subcutaneous
Outline: as §2

Mus musculus [18] = assay: Antiinflammatory activity in methylated bovine serum albumin sensitized delayed-type hypersensitivity granuloma mouse model assessed as reduction of granuloma wet weight at 50 mg/kg, sc qd for 9 days; type: functional; settings: 216 h, route subcutaneous
Outline: as §1

Rattus norvegicus [19] = assay: Antiarthritic activity in complete Freund's adjuvant-induced rat arthritis model assessed as reduction of paw volume in non-injected paw at 100 mg/kg, sc qd for 28 days; type: functional; settings: 672 h, route subcutaneous
Outline: as §2

Mus musculus [20] = assay: Antiinflammatory activity in methylated bovine serum albumin sensitized delayed-type hypersensitivity granuloma mouse model assessed as reduction of granuloma dry weight at 50 mg/kg, sc qd for 9 days; type: functional; settings: 216 h, route subcutaneous
Outline: as §1

HepG2 = assay: Cytotoxicity against human HepG2 cells after 48 hrs by SRB assay; type: functional, cell-based; settings: HepG2, 48 h
Outline: (§3)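 Cells were seeded at 10^4 per well and allowed to attach for 24 h. They were then exposed to four compound concentrations (5, 12.5, 25, 50), each in triplicate wells, for 48 h at 37 °C in 5% CO2. Cells were fixed and stained with sulforhodamine B, washed with acetic acid, and bound dye was recovered in Tris-EDTA pH 7.4 and read on a plate reader. IC50 was taken from survival curves using the triplicate means.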

HCT-116 = assay: Cytotoxicity against human HCT116 cells after 48 hrs by SRB assay; type: functional, cell-based; settings: HCT-116, 48 h
Outline: as §3

Compound	inhibition in vivo at 60 mg/kg (Mus musculus [2])	inhibition in vivo at 50 mg/kg (Rattus norvegicus [3])	inhibition in vivo at 10 mg/kg (Rattus norvegicus [4])	inhibition in vivo at 60 mg/kg (Mus musculus [5])	inhibition in vivo at 25 mg/kg (Mus musculus [6])	inhibition in vivo at 100 mg/kg (Mus musculus [7])	inhibition in vivo at 10 mg/kg (Rattus norvegicus [8])	inhibition in vivo at 20 mg/kg (Rattus norvegicus [9])	inhibition in vivo at 50 mg/kg (Rattus norvegicus [10])	inhibition in vivo at 100 mg/kg (Mus musculus [11])	inhibition in vivo at 25 mg/kg (Mus musculus [13])	inhibition in vivo at 30 mg/kg (Rattus norvegicus [14])	inhibition in vivo at 30 mg/kg (Rattus norvegicus [15])	inhibition in vivo at 20 mg/kg (Rattus norvegicus [16])	inhibition in vivo at 100 mg/kg (Rattus norvegicus [17])	inhibition in vivo at 50 mg/kg (Mus musculus [18])	inhibition in vivo at 100 mg/kg (Rattus norvegicus [19])	inhibition in vivo at 50 mg/kg (Mus musculus [20])	other results
CCOP(=O)(OCC)C1(P(=O)(OCC)OCC)N=C(c2ccc(N(CC)CC)cc2)c2ccccc2C1=S	40%	65%	< 5%	31%	22%	44%	44%	56%	24%	34%	32%	52%	16%	20%					Activity (Mus musculus [1]): Non-toxic; Activity (Mus musculus [12]): Non-toxic
CCN(CC)c1ccc(C2=NC(P(=O)(O)O)(P(=O)(O)O)C(=S)c3ccccc32)cc1		10%				30%			< 5%	23%					18%	16%	24%	26%	
COc1cccc2c1C(=O)c1c(O)c3c(c(O)c1C2=O)C[C@@](O)(C(=O)CO)C[C@@H]3O[C@H]1C[C@H](N)[C@H](O)[C@H](C)O1 [DOXORUBICIN]																			IC50 (HepG2): 5.7 µM; IC50 (HCT-116): 6.86 µM
O=P(O)(O)C1(P(=O)(O)O)C(=S)c2ccccc2N=C1C1CCCCC1		8%				36%			< 5%	24%					16%	19%	14%	28%	
CCOP1(=O)Nc2ccccc2C(S)=C1P(=O)(OCC)OCC (configuration not stated)	42%	75%	< 5%	44%	33%	50%	66%	56%	25%	51%	38%	68%	14%	10%					
CCOP(=O)(OCC)C1(P(=O)(OCC)OCC)Nc2ccccc2C1=S	42%	64%	5%	31%	24%	46%	48%	60%	15%	44%	30%	58%	11%	7%					
CCOP(=O)(OCC)C1=C(S)c2ccccc2N(C)P1(=O)OCC (configuration not stated)	53%	76%	18%	48%	33%	55%	66%	60%	37%	50%	50%	73%	35%	27%					Activity (Mus musculus [1]): Non-toxic; Activity (Mus musculus [12]): Non-toxic
CC1=Nc2ccc(Br)cc2C(=S)C1(P(=O)(O)O)P(=O)(O)O		12%				25%			< 5%	13%					21%	< 10%	18%	18%	
O=P(O)(O)C(Cl)(Cl)P(=O)(O)O [CLODRONIC ACID]	44%	68%	23%	40%	30%	48%	56%	70%	35%	44%	33%	62%	34%	28%					
CN1c2ccccc2C(=S)C1(P(=O)(O)O)P(=O)(O)O		18%				32%			< 5%	25%					13%	15%	27%	16%	
CCOP(=O)(OCC)C1(P(=O)(OCC)OCC)C(=S)c2ccccc2N=C1C	37%	66%	< 5%	30%	20%	44%	38%	61%	20%	40%	24%	72%	18%	23%					
